Screens from PubChem BioAssay.
IMP-1 inh-1: blocks Pseudomonas aeruginosa IMP-1 metallo-beta-lactamase | purified IMP-1, nitrocefin hydrolysis, epi-absorbance fluorescence | inhibition, % at 5.6 µM | actives 0.45% (n = 290,000);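 active = inhibition above the mean plus 3 SD of all compounds in the same screening run, cut at about 4.5% in these data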;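 note: 0% = IMP-1 with DMSO and 100% = DMSO wells lacking enzyme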
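Assay system: purified IMP-1; Quantity: IMP-1 0.2 nM before substrate addition; Medium: HEPES buffer pH 7.1 with ZnSO4 and Brij 35; Incubation: 15 min enzyme–compound preincubation, then 25 min nitrocefin reaction, 25 °C; Signal: fluorescence quenching readout, ex 480/em 530 nm; Controls: DMSO with and without IMP-1; Repeats: singlicate testing.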
RAD54 inh: inhibitors of human RAD54 branch migration. RAD54 Holliday junction branch migration, FAM/BHQ fluorescence. AID 602329. inhibition, % at 10.4 µM. Q92698. actives 0.14% (n = 360,000);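 active = mean normalized replicate activity at least 40 and at least half of replicates scoring 40 or more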;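 note: 0% = median of neutral control wells and 100% = median of positive control wells; inhibitors cause a drop in the FAM fluorescence signal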
DNA FID counter: counter-screen for HCV NS3 helicase inhibitors: DNA intercalator displacement; actives 0.17% (n = 290,000); DNA fluorescent intercalator displacement, fluorescence; inhibition, % at 7.9 µM; in the data active = inhibition above about 37%;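 note: 0% = vehicle and 100% = reference compound; higher means more ethidium bromide displaced from hairpin DNA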
PvdQ acylase: P. aeruginosa PvdQ acylase inhibition | inhibition, % at 10 µM | actives 0.063% (n = 340,000) | purified PvdQ acylase, fluorescence plate reader; in the data active = inhibition above about 30%, passing the limit was not always enough;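 note: 0% = vehicle neutral wells and 100% = reference inhibitor wells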
VIM-2 inhibitor: inhibitors of Pseudomonas aeruginosa VIM-2 metallo-beta-lactamase. actives 0.89% (n = 290,000). purified VIM-2, nitrocefin hydrolysis, epi-absorbance fluorescence. inhibition, % at 5.6 µM;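 active = inhibition above the mean of all tested compounds plus 3 SD, cutoff set per screening run, cut at about 7.5% in these data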;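 note: red hydrolysis product quenches plate fluorescence so inhibitors raise well fluorescence; 0% = enzyme with DMSO and 100% = DMSO without enzyme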
IMP-1 inh-2: selectivity counter-screen for VIM-2 inhibitors: IMP-1 metallo-beta-lactamase inhibitors; shares compounds with VIM-2 inhibitor; purified IMP-1, nitrocefin hydrolysis, epi-absorbance fluorescence; inhibition, % at 5.6 µM; 1,300 tested, under 10 active; AID 1856; call rule not given here;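 note: 0% = enzyme with vehicle and 100% = vehicle without enzyme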
VIM-2 FRET inh: counter-screen for VIM-2 inhibitors: epi-absorbance artifacts via FRET; shares compounds with VIM-2 inhibitor; purified VIM-2, CCF2 FRET substrate hydrolysis; inhibition, % at 5.6 µM; actives 23% (n = 1,300); AID 1857;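 active = inhibition above the mean of all tested compounds plus 3 SD, cut at about 19% in these data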;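 note: 0% = VIM-2 plus DMSO and 100% = no enzyme wells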
TEM-1 counter: TEM-1 inhibition, counter-screen for VIM-2 inhibitors. shares compounds with VIM-2 inhibitor. actives 3% (n = 1,300). AID 1866. Purified TEM-1, nitrocefin hydrolysis, epi-absorbance fluorescence. inhibition, % at 5.6 µM;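 active = inhibition above that campaign's mean inhibition plus 3 SD, cut at about 0.46% in these data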;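 note: 0% = TEM-1 with DMSO and 100% = TEM-1 with 100 µM potassium clavulanate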
Target sequence (P62593 whole entry, looked up): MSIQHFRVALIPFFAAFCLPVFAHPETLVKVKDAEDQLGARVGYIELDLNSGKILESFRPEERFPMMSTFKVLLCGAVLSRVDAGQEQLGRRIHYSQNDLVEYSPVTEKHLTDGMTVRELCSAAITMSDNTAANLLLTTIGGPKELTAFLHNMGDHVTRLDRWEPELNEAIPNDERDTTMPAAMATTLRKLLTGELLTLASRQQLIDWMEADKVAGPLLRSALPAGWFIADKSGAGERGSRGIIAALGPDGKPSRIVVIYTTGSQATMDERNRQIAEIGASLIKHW
VIM-2 confirm 2: confirmation of P. aeruginosa VIM-2 metallo-beta-lactamase inhibitors; shares compounds with VIM-2 inhibitor; purified VIM-2, nitrocefin hydrolysis, epi-absorbance; inhibition, % at 5.6 µM; actives 96% (n = 1,300);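 active = inhibition of the VIM-2 beta-lactamase enzyme above about 11% from the earlier first-round screen, limit read from the data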;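 note: 0% = VIM-2 with DMSO and 100% = buffer wells without enzyme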
* marks the source's active call; other numbers are inactive results; nt = no result given. Compounds with a hit are over-represented: about 1% of the library has one in this group of screens.

SMILES	IMP-1 inh-1	RAD54 inh	DNA FID counter	PvdQ acylase	VIM-2 inhibitor	IMP-1 inh-2	VIM-2 FRET inh	TEM-1 counter	VIM-2 confirm 2
O=C(CCN1C(=O)/C(=C/c2ccccc2Cl)SC1=S)NC1CCCC1	0	8	-3	-18	2	nt	nt	nt	nt
O=C(COc1ccccc1)NCc1nnc2c3ccccc3c(-c3ccccc3)nn12	2	5	-32	-18	18*	2	6	1.0*	39*
O=C(O)c1csc(-n2nc(-c3ccccc3)cc2C(F)(F)F)n1	-4	nt	-18	2	36*	-3	-1	-5	6
COc1ccc(C(=O)Nc2nnc(-c3ccco3)s2)cc1	7.3*	4	2	11	1	nt	nt	nt	nt
CC(C)(C)c1ccc(-c2nc(C#N)c(NCCCn3ccnc3)o2)cc1	-1	12	20	9	0	nt	nt	nt	nt
Cc1c(OCC(=O)NCCCN2CCCC2=O)ccc2c3c(c(=O)oc12)CCCC3	-2	4	-38	13	12*	0	9	-5	21*
CCN1CCN(CCCNC(=O)CCCn2nc(C)c3sc4ccccc4c3c2=O)CC1	-1	7	22	-9	13*	-4	4	-6	16*
COc1cccc(-c2nnc3sc(-c4ccccn4)nn23)c1	-3	7	-9	8	15*	-4	-2	-7	23*
O=C(Cc1ccncc1)Nc1ccc2c(c1)[C@H]1C[C@@H](CC(=O)N3CCOCC3)O[C@@H](CO)[C@H]1O2	nt	3	nt	nt	nt	nt	nt	nt	nt
c1ccc2nc(-c3ccc(-n4ccnc4)cc3)ccc2c1	-2	-6	-23	-2	38*	-5	-11	-6	47*
Cc1cccc(Nc2nc(NCCCN3CCOCC3)nc(N)c2[N+](=O)[O-])c1	-2	-13	7	-5	14*	-4	0	-10	37*
COc1ccc(-c2cc3c(=O)n(CC(=O)N4CCN(C)CC4)ncn3n2)cc1	-5	0	-3	2	17*	-3	-2	-5	31*
CCN(CC)CCOC(=O)c1ccc(N/C=C(/C#N)c2nc(-c3ccc(OC)cc3)cs2)cc1	1	nt	6	3	-2	nt	nt	nt	nt
CCC(=O)N1CCN(c2ccc(NC(=O)COc3ccccc3Cl)cc2)CC1	1	10	-25	-13	-3	nt	nt	nt	nt
C=C1CSc2nc(=O)c3c(C)c(C)sc3n21	2	8	-3	-5	20*	-3	1	-6	32*
Cc1noc(C)c1NC(=O)Nc1cccc2c1O[C@H](CN(C)Cc1ccc(-c3ccccc3)cc1)[C@@H](C)CN([C@H](C)CO)C2=O	nt	-1	nt	nt	nt	nt	nt	nt	nt
O=C(NCc1cccnc1)c1cccn2c(=O)c3sccc3nc12	-1	11	-7	7	26*	-3	-1	-9	51*
CCC(C)NC(=O)c1ccccc1SC (stereo not given)	-1	-5	0	3	2	nt	nt	nt	nt
C(=N\Nc1nc2ccccc2[nH]1)/c1ccc2c(c1)OCO2	-5	nt	31	-4	-4	nt	nt	nt	nt
Cc1cc(C(=O)OCC(=O)NC(=O)c2cccn2C)c2ccccc2n1	-3	nt	-7	-9	12*	-4	46*	-6	33*
COc1ccccc1NC(=O)N(C)C[C@@H]1OCc2ccccc2-c2ccccc2C(=O)N([C@@H](C)CO)C[C@@H]1C	nt	7	nt	nt	nt	nt	nt	nt	nt
O=C1c2ccccc2C(=O)c2c1ccc(C(=O)N1CCCCC1)c2NCCO	-3	14	3	0	-1	nt	nt	nt	nt
C[C@H]1CCCCO[C@H](CN(C)C(=O)CCC(F)(F)F)[C@@H](C)CN([C@@H](C)CO)C(=O)c2cc(NC(=O)C3CCCCC3)ccc2O1	nt	-4	nt	nt	nt	nt	nt	nt	nt
